# Lmaj promast: Leishmania major promastigote growth inhibition | Leishmania major promastigotes, resazurin fluorescence viability | inhibition, % at 10 µM | 9% of 200,000 active; in the data active = inhibition above about 50%;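 also: promastigotes grown with compound for 44 hours at 28 °C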
# Rad51 HR inh: blocks human Rad51 in homologous recombination; 0.085% of 200,000 active; inhibition, % at 10 µM; hRad51 DNA strand exchange, fluorescence dequenching; AID 1385;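 active = inhibition above 40% at the single screening dose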
# Target sequence (Q06609 whole entry, looked up): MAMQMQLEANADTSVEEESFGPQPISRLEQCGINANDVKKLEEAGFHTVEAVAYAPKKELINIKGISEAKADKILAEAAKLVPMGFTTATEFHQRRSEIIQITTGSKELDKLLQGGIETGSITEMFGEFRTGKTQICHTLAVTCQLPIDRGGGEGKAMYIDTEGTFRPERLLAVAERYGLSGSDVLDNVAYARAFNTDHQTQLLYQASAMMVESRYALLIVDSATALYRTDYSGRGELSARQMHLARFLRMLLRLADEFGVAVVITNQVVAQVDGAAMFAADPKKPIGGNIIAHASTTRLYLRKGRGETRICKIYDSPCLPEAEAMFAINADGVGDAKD
#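 Test system: preformed human Rad51 ssDNA filaments. Compound dosing: single dose, 10 µM final compound. Incubation: filaments 15 min 37 °C, then compound 30 min. Technique: FRET fluorescence dequenching, excitation 485 nm, emission 520 nm. Read-out basis: percent inhibition from fluorescence, normalised to plate control and blank means. Benchmarks: plate controls and plate blanks.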
# PMI act hi M6P: PMI (human) activation, high substrate; coupled PMI enzyme assay, resazurin fluorescence, 20 min; stronger effect = higher value; 1 = untreated enzyme, 0 = substrate-free blank; 0.34% of 190,000 active; AID 1216; P34949; activation factor at 20 µM;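 active = activation factor of 2 or more at 20 µM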
#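 Material: human phosphomannose isomerase with PGI, G6PDH, diaphorase coupling enzymes; amount: PMI at 15 ng/mL final; also added: Mannose-6-phosphate 1.0 mM (near-saturating) plus 0.22 mM NADP+; incubation: enzyme reaction with compound 20 min at room temperature; signal: resorufin fluorescence (Ex 544/Em 590 nm) from resazurin via diaphorase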
# Calpain2 inh: inhibitors of pig calpain II; AID 1236; 0.37% of 220,000 active; purified calpain II, fluorogenic peptide substrate, 30 min; inhibition, % at 16 µM;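 active = inhibition above about 50%, limit read from the data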
# PMI act: increases human mannose-6-phosphate isomerase activity; P34949; purified human PMI, coupled resazurin fluorescence, 20 min; stronger effect = higher value; 1 = vehicle control, 0 substrate-free wells; activation factor at 20 µM; 0.005% of 190,000 active;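 active = activation factor of 2 or more at 20 µM, relative to plate controls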
# WT yeast gro inh: growth inhibition of WT yeast, mitochondrial fusion screen; inhibition, % at 10 µM; 2.1% of 190,000 active; AID 1362; mitochondrial fusion phenotypic screen, WT strain; in the data active = inhibition above about 58%; tested in S. cerevisiae
# Numbers stand for hits; n = inactive; x = no result shown. Hits are enriched below; roughly 9.8% of the tested compounds scored in any of these assays.
SMILES,Lmaj promast,Rad51 HR inh,PMI act hi M6P,Calpain2 inh,PMI act,WT yeast gro inh
CCc1nnc(NC(=O)c2cc(S(=O)(=O)N3CCOCC3)ccc2N2CCCCC2)s1,n,n,n,n,n,n
Nc1c2c(nc3ccc(Br)cc13)N(c1ccccc1)CC2,100.4,n,n,n,n,n
O=C(C1CC1)N1CCC(c2nc(-c3ccc(S(=O)(=O)N4CCCC4)cc3)no2)CC1,53,n,n,n,n,n
COc1ccc(-n2cc(CNCCc3ncc(C)[nH]3)c(-c3ccccc3Cl)n2)cc1,100.5,n,x,n,x,n
CCOc1ccc(Cl)cc1S(=O)(=O)N1CCN(c2ccc(F)cc2)CC1,n,n,n,59,n,n
O=C(CSC(=S)N1CCCCC1)N1N=CCC1c1ccccc1 (stereo not drawn),51,n,n,n,n,n
COc1ccc(S(=O)(=O)N2CCC(C(=O)N3CCc4ccccc4C3)CC2)cc1Cl,96,n,n,n,n,n
Cc1cccc(NC(=O)NC(C)C(c2ccccc2)N2CCN(C)CC2)c1 (stereo not drawn),n,n,n,n,n,n
CC1(CCc2ccccc2)NC(=S)N(c2ccc(Cl)cc2)N1 (stereo not drawn),n,x,2.7,n,n,58.9
O=C(CC(=O)c1ccccc1O)c1ccc(F)cc1,97,n,n,n,n,n
Cc1onc(-c2ccccc2Cl)c1C(=O)NCc1nc(-c2ccc(C(F)(F)F)cc2)no1,x,x,x,n,x,x
CN(C)CCCN(Cc1cc2cc3c(cc2[nH]c1=O)OCO3)C(=S)Nc1cccc(Cl)c1,93,n,n,n,n,n
NC(=S)Nc1cc2ccccc2c2ccccc12,n,n,n,n,n,n
CCOC(=O)c1ccc(NC(=O)CCOc2ccccc2)cc1,84,n,n,n,n,x
O=[N+]([O-])c1ccc(-n2nnnc2-c2ccccc2)cc1,n,n,n,n,n,n
O=C(CNC(=O)c1ccc(S(=O)(=O)N2CCCC2)cc1)N/N=C/c1c(Cl)cccc1Cl,83.1,n,n,n,n,n
Cc1ccc(OCC(O)CN2C(=O)NC(C)(C)C2=O)c(C)c1 (stereo not drawn),n,n,n,n,n,n
Cc1ccc2nc(NC3=NCN(Cc4ccco4)CN3)nc(C)c2c1,x,x,x,x,x,n
CCCCC(=O)Nc1ccc(NC(=O)c2ccc([N+](=O)[O-])cc2Cl)cc1OC,n,n,n,n,n,n
O=C(N/N=C/c1ccc(-c2ccccc2[N+](=O)[O-])o1)c1cncc(Br)c1,98,n,n,n,n,n
CC(=O)Nc1nnc(CCS(=O)(=O)c2ccc(C)c(C)c2)s1,n,n,n,n,n,n
CC(C)OCC(O)CN1CCNCC1 (stereo not drawn),n,n,n,n,n,n
CC1CCCN(S(=O)(=O)c2ccc(C(=O)Nc3nnc(-c4ccccn4)o3)cc2)C1 (stereo not drawn),n,n,n,n,n,n
COc1cccc(Cn2cc(C(=O)NCCN(C)C)nn2)c1,n,n,x,n,x,n
O=C(NNC(=O)C1CCN(Cc2cccc(F)c2)CC1)c1cccs1,n,n,n,n,n,n
SMILES,Lmaj promast,Rad51 HR inh,PMI act hi M6P,Calpain2 inh,PMI act,WT yeast gro inh
O=C(N/N=C1/C(=O)c2cccc3cccc1c23)c1ccc(Cl)cc1,57.2,n,n,n,n,n
C=CCc1c(C)nc(SC)nc1Nc1ccc(C(=O)O)cc1,n,n,n,n,n,n
Cc1ccc(Sc2c(C)nn(C(=O)CNS(=O)(=O)c3ccc(F)cc3)c2C)cc1,n,n,n,n,n,n
O=[N+]([O-])c1cccc(-c2ccc(/C=N/NC(=S)Nc3ccccc3)o2)c1,59.4,n,n,n,n,n
CCOC(=O)c1oc2ccc(S(=O)(=O)n3nc(-c4ccc(OC)cc4)cc3N)cc2c1C,n,x,n,n,n,n
CCOCCCNCc1cc(Cl)cc(Cl)c1OCC,n,n,n,n,n,n
CCn1cc([N+](=O)[O-])c(C(=O)N2N=C(c3cccc4ccccc34)CC2c2ccccc2O)n1 (stereo not drawn),74,n,n,n,n,n
COc1ccc(N2CCN(C(=O)c3cn(C)c(=O)c4c3c3ccccc3n4C)CC2)cc1,n,132,n,n,n,n
CCCCCCCCn1c2c(c(=N)c3ccccc31)CCC2,100,n,x,n,x,n
Cc1cccc(-n2cnc(C(=O)NNC(=S)Nc3ccc(Cl)cc3)c2)n1,100,n,n,n,n,n
CN(C)CCOCCSc1ccc(Cl)cc1,98,n,n,n,n,n
CC(C)C1Nc2c(O)cc(Cl)c([N+](=O)[O-])c2C2C=CCC21 (stereo not drawn),n,n,x,n,x,82.7
COCCCN1CN(S(=O)(=O)c2cccs2)c2nc3ccccc3nc21,x,n,x,n,x,x
Cc1ccc(NC(=O)Nc2ccc(S(N)(=O)=O)cc2)cc1,n,n,n,n,n,n
CN=c1scc(-c2ccccc2Br)n1/N=C/c1ccc[nH]1,n,n,n,n,n,73
COc1cc(SC)ccc1C(=O)Nc1c(C)cccc1C,n,x,n,n,n,n
COc1ccc(CCNCc2ccc(OCc3ccc(Cl)nc3)c(OC)c2)cc1OC,90,n,n,n,n,n
C(=C\c1ccccc1)/CSc1nnc(-c2ccncc2)n1Cc1ccco1,n,n,n,n,n,n
CS(=O)(=O)N(CC(=O)NCc1ccco1)c1cccc([N+](=O)[O-])c1,n,n,n,n,n,n
CC1(C)CNc2cc(N)ccc2S1,n,n,n,n,n,n
CCOc1ncccc1C(=O)NCCN1C(=O)S/C(=C/c2cccs2)C1=O,n,x,n,n,n,n
O=C(c1ccccc1F)N1CCC(N2CCCCCC2)CC1,72.8,n,n,n,n,n
CCc1nnc(NC(=O)CSc2nnc(-c3ccccc3OC)n2-c2ccc(C)cc2)s1,57,n,n,n,n,n
CCOC(=O)C1=C(C)N(CCCC(=O)O)C(=O)NC1c1cc2ccccc2c2ccccc12 (stereo not drawn),x,n,x,x,x,x
O=C(c1cc(C(=O)N2CCOCC2)c2nc3ccccc3n2c1)c1cc(Cl)cc(Cl)c1O,x,n,x,n,x,x
Cc1ccc(-n2nc(C)c(=O)c(-c3ccccc3)c2NC(=O)C(C)C)cc1,x,n,x,n,x,x
Cc1cc(SCC(=O)c2cccs2)nc2c(C)cccc12,n,x,n,n,n,n
Cc1ccc(Sc2ccc(CO)cc2[N+](=O)[O-])cc1,n,n,n,n,n,n

# Bioassay records as filed in PubChem BioAssay.
